Screening results (PubChem BioAssay)
TAAR1 antag – human TAAR1 antagonism. Q96RJ0. CHO RD-HGA16 TAAR1, Fluo-8 calcium fluorescence, antagonist. inhibition, % at 3 µM. hit rate 1.5% among 360,000;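 active means inhibition above a per-plate cutoff, the mean inhibition of test compounds on that plate plus 3 SD, cut at about 49% in these data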
Target sequence (Q96RJ0 whole entry, looked up): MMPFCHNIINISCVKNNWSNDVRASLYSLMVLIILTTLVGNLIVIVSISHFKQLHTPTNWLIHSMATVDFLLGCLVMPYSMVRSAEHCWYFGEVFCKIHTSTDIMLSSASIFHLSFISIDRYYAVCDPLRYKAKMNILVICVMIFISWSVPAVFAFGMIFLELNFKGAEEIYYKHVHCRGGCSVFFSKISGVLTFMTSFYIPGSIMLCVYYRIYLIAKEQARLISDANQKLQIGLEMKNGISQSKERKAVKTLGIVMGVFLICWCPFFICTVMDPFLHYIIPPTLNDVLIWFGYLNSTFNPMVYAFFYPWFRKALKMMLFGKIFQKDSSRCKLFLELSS
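Test system: CHO RD-HGA16 cells bearing hTAAR1 | Reagent: β-PEA, EC80 | Compound dosing: 3 µM, single point | Schedule: Dye loading 75 min at 37 °C, then 30 min room temperature | Signal: Calcium fluorescence with Fluo-8 | Evaluation: Percent inhibition of PEA-evoked calcium signal, max/basal emission ratio | Control set: DMSO-only wells and EC80 β-PEA-stimulated wells | Repeats: Singlicate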
V1aR counter – counter-screen for oxytocin receptor agonists: human V1a receptor agonists | P37288 | CHO-V1R cells, Fluo-8 calcium fluorescence, agonist mode; 0% DMSO, 100% 3 nM vasopressin | activation, % at 3 µM | hit rate 0.25% among 320,000 | AID 2797;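 active means activation above the mean activation of all tested compounds plus 3 SD, per screening run, cut at about 20% in these data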;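 further: signal is peak over basal fluorescence ratio across a 100 second FLIPR read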
TAAR1 agonist – human TAAR1 agonism; Q96RJ0; CHO RD-HGA16 TAAR1, Fluo-8 calcium fluorescence; vehicle wells 0%, saturating PEA agonist 100%; activation, % at 3 µM; hit rate 0.99% among 360,000; AID 624467;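 active means activation above the mean activation of all test compounds in the run plus 3 SD, cut at about 38% in these data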
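Assay system – CHO-derived RD-HGA16 cells with stable Gα16 and human TAAR1 · Compound dosing – one-point dosing at 3 µM (nominal) · Incubation – 17-24 h seeding, 75 min 37 °C dye, 30 min RT · Measured by – kinetic Fluo-8 calcium fluorescence · Control set – DMSO vehicle as 0%, PEA at EC100 as 100% · Repeats – single well for each compound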
OXTR potentiator – human OXTR potentiation. P30559. CHO-OTR cells, Fluo-8 calcium fluorescence, potentiator mode; 0% = oxytocin EC15, 100% = EC100. activation, % at 3 µM. hit rate 0.061% among 320,000. AID 2445;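 active means activation above that plate's cutoff, the mean activation of tested compounds plus 3 SD, cut at about 6.6% in these data, passing the limit was not always enough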
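System: human OTR in CHO cells / Also added: sub-maximal oxytocin, roughly EC15 / Control set: EC15 oxytocin low, 75 nM oxytocin high / Schedule: 6 min compound pre-incubation at room temperature, 100 s kinetic read / Compound: single-point 3.0 µM / Replication: singlicate / Technique: Fluo-8 calcium dye fluorescence / Read-out basis: % activation of max/min ratio relative to oxytocin controls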
OXTR ag – activates the human oxytocin receptor | P30559 | CHO-OTR cells, Fluo-8 calcium fluorescence; normalized: DMSO 0%, oxytocin 100% | activation, % at 3 µM | hit rate 0.32% among 320,000 | AID 2435;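 active means activation above the mean of all tested compounds plus 3 SD, cutoff set per screening run, cut at about 20% in these data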;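 further: peak over basal fluorescence ratio from a 100 s FLIPR kinetic read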
TAAR1 ag confirm – human TAAR1 agonism, confirmed | shares compounds with TAAR1 agonist | CHO RD-HGA16 TAAR1, Fluo-8 calcium fluorescence; scaled: DMSO 0%, maximal phenethylamine 100% | activation, % at 3 µM | hit rate 82% among 2,400 | AID 651783;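 active means activation above a cutoff set at the run's mean compound activation plus 3 SD, cut at about 39% in these data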
Ga16 ag counter – counter-screen for TAAR1 agonists: nonselective agonists in parental cells. hit rate 50% among 2,400. activation, % at 3 µM. AID 651787. CHO-Ga16 parental, Fluo-8 calcium fluorescence; normalized to maximal ATP response, DMSO zero. shares compounds with TAAR1 agonist;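 active means activation above the run cutoff, the mean activation over all tested wells plus 3 SD, cut at about 12% in these data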
TAAR1 desensitize – counter-screen for human TAAR1 agonists: agonists that desensitize TAAR1; shares compounds with TAAR1 agonist; CHO RD-HGA16 hTAAR1, Fluo-8 calcium, beta-PEA response inhibition; inhibition, % at 3 µM; hit rate 46% among 2,400; AID 651951;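 active means inhibition above the run cutoff, the mean inhibition of all test compounds plus 3 SD, cut at about 49% in these data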;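 further: beta-PEA stimulus applied at its EC80; loss of beta-PEA calcium signal after compound pretreatment read as receptor desensitization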
Ga16 antag count – nonselective Ga16 antagonism, counter-screen; AID 651952; shares compounds with TAAR1 agonist; hit rate 39% among 2,400; CHO-Ga16 ATP-induced calcium, Fluo-8 fluorescence; inhibition, % at 3 µM;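 active means inhibition above the plate's mean compound inhibition plus 3 SD, computed per plate, cut at about 22% in these data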
Large screens that a line does not name were inactive (follow-up assays come after a bar, where shown). Sampled rows, rich in hits. Any-hit rate of the full collection: about 2.3%.

O=C(NCCc1ccccc1)c1cnc2n(c1=O)CCS2	none (no result: TAAR1 antag, TAAR1 agonist) | Ga16 ag counter inactive | Ga16 antag count inactive
Cc1ccc(N2C(N)=C(C#N)C(c3cccs3)C3=C2CC(C)(C)CC3=O)cc1 (centres undefined)	TAAR1 agonist 45.4 | TAAR1 ag confirm 39.0 | Ga16 ag counter 11.9 | TAAR1 desensitize inactive | Ga16 antag count inactive
CCCn1nnc(NC(=O)/C=C/c2ccc(C(C)C)cc2)n1	none
CCc1c(-c2ccc(Cl)cc2)ncn1CCc1ccccc1OC	none (no result: V1aR counter, OXTR potentiator, OXTR ag)
O=C(NC1CCCCC1)c1cccc2c1C(=O)c1ccc(N3CCC(Cc4ccccc4)CC3)cc1S2(=O)=O	TAAR1 antag 61, TAAR1 agonist 52 | TAAR1 ag confirm inactive | Ga16 ag counter 29 | TAAR1 desensitize inactive | Ga16 antag count 38
O=C1/C(=C\c2ccc(Br)o2)Cc2ccccc21	TAAR1 agonist 50 | TAAR1 ag confirm inactive | Ga16 ag counter inactive | TAAR1 desensitize inactive | Ga16 antag count inactive
O=C(CCN1CCc2ccccc2CC1)c1ccc2c(c1)OCCO2	TAAR1 antag 84.8, TAAR1 agonist 92.2 | TAAR1 ag confirm 115.3 | Ga16 ag counter inactive | TAAR1 desensitize 97.4 | Ga16 antag count inactive
COc1ccc(Br)c(Cn2c(C)c(C(=O)NCc3ccc4c(c3)OCCO4)sc2=O)c1	none (no result: V1aR counter, OXTR potentiator, OXTR ag)
CC1=C(C)CC(C(=O)NCCc2ccccc2)C(C(=O)O)C1 (centres undefined)	TAAR1 antag 91, TAAR1 agonist 81 | TAAR1 ag confirm 105 | Ga16 ag counter inactive | TAAR1 desensitize 84 | Ga16 antag count inactive
COc1ccc(OCC(=O)N2CCc3ccccc3C2)cc1	none (no result: TAAR1 antag, TAAR1 agonist) | Ga16 ag counter inactive | Ga16 antag count inactive
CC1(C)CC(=O)C(C(=O)/C=C/NCCc2ccccc2)C(=O)C1	TAAR1 antag 92, TAAR1 agonist 87 | TAAR1 ag confirm 109 | Ga16 ag counter inactive | TAAR1 desensitize 93 | Ga16 antag count inactive
Cc1ccc(Nc2nc(N)c3ccccc3n2)cc1Cl	TAAR1 agonist 50 | TAAR1 ag confirm 83 | Ga16 ag counter 24 | TAAR1 desensitize 75 | Ga16 antag count inactive
O=C(NCc1ccco1)c1cccc2c1C(=O)c1ccc(N3CCC(Cc4ccccc4)CC3)cc1S2(=O)=O	none (no result: TAAR1 antag, TAAR1 agonist)
CCC(=O)c1ccc(OCC(=O)OCc2csc(CC(=O)Nc3ccccc3C)n2)cc1	none (no result: V1aR counter, OXTR potentiator, OXTR ag)
CCCS(=O)(=O)NC(=O)C1(C)CCN(C(=O)c2ccc3c(c2)OCO3)C1 (centres undefined)	none (no result: V1aR counter, OXTR potentiator, OXTR ag)
Cc1cc(O)cc(=O)n1-c1cc(F)c(F)c(F)c1	none (no result: V1aR counter, OXTR potentiator, OXTR ag)
COc1cccc(N2CCN(C3C4CC5CC(C4)CC3C5)CC2)c1 (centres undefined)	TAAR1 agonist 41 | TAAR1 ag confirm 56 | Ga16 ag counter 19 | TAAR1 desensitize inactive | Ga16 antag count inactive
CCN(C(=O)COc1ccc2ccc(=O)oc2c1)C1CCCCC1	none
Cc1c(Cl)ccc2c1NC(=O)[C@]21N[C@@H](Cc2ccccc2)[C@H]2C(=O)N(c3ccc(F)cc3)C(=O)[C@H]21	V1aR counter 24, TAAR1 agonist 92, OXTR ag 27 | TAAR1 ag confirm 103 | Ga16 ag counter 42 | TAAR1 desensitize 75 | Ga16 antag count 38
COc1ccc(CNC(=O)c2sc(=O)n(Cc3ccccc3C)c2C)cc1	TAAR1 antag 70.3, TAAR1 agonist 105.7 (no result: V1aR counter, OXTR potentiator, OXTR ag) | TAAR1 ag confirm 121.8 | Ga16 ag counter 82.1 | TAAR1 desensitize 84.7 | Ga16 antag count 53.8
Cc1ccc2nc3c(cc(C#N)c(=N)n3Cc3cccnc3)c(=O)n2c1	none (no result: TAAR1 antag, TAAR1 agonist)
O=C(Nc1ccc(C(=O)c2ccccc2)cc1)c1ccccc1	none
C#CCNC(=O)c1ccc(OCc2ccccc2)cc1Cl	none
